Fewer inactive variants are shown than the library holds.
B1: tRNA (parent)
chain: GUUCCGUUGGCGUAAUGGUAACGCGUCUCCCUCCUAAGGAGAAGACUGCGGGUUCGAGUCCCGUACGGAACG

Variants of: B1
Assay: yeast fitness relative to wild type (ratio to wild type); higher = fitter; tRNA-Arg(CCU), competitive growth, 37 C, YPD
Method in brief: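 Amplicons of the tRNA-Arg(CCU) gene were sequenced, 100-nucleotide paired-end, from the start population and from each end population of a pooled yeast competition. The competition, in six parallel replicates, lasted 24 hours in YPD at 37°C. Fitness relative to wild type was calculated from changes in genotype frequencies. Genotypes had to have ≥ 100 starting reads, and estimates < 0.5 were set to 0.5.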

Variant | yeast fitness
C5U A15C G18A G23A U35C A42G C49A | ≤ 0.5
C5U A15C G18A U35C A42G | ≤ 0.5
C5U A15C G18A U35C A42G C49A | 0.586
C5U A15C G23C G56A | ≤ 0.5
C5U A15C G58A | 0.569
C5U A15C U32A G52C C62G U64C | ≤ 0.5
C5U A15C U32A U47C | ≤ 0.5
C5U A15G A20C U26C G41C G67C | 0.593
C5U A15G A20U | 0.662
C5U A15G A20U A42G G63A | ≤ 0.5
C5U A15G A70U | 0.696
C5U A15G C22G G41A A45U U47A C62U | ≤ 0.5
C5U A15G C46G | 0.892
C5U A15G G17C C66U | ≤ 0.5
C5U A15U | 0.671
C5U A15U A21G C49U | ≤ 0.5
C5U A15U C27G | ≤ 0.5
C5U A15U C29U C31U C34U | 0.519
C5U A15U C29U C31U C34U C66A | ≤ 0.5
C5U A15U C29U C31U C34U G48C G68A | ≤ 0.5
C5U A15U C29U C31U C34U U64C | ≤ 0.5
C5U A15U C30G C33G A40G A42G A43U U54G | ≤ 0.5
C5U A15U C55A | ≤ 0.5
C5U A15U G17A G44C | ≤ 0.5

Variant | yeast fitness
C5U A15U G23C A45U C62A | ≤ 0.5
C5U A15U G51C C61G C62G | 0.776
C5U A15U U35C A45C | ≤ 0.5
C5U A20C | 1.1
C5U A20C A43G | 0.658
C5U A20C A69U | 0.771
C5U A20C C22U A36G G52C | ≤ 0.5
C5U A20C C24U C34G | ≤ 0.5
C5U A20C C31A C34G A57G A65U | 0.593
C5U A20C C66A | 0.51
C5U A20C C66U | 0.616
C5U A20C G23C C24U C31U | ≤ 0.5
C5U A20C G44C | 0.573
C5U A20C G58A | ≤ 0.5
C5U A20C G68C | 0.542
C5U A20C U26G C30U C49U C66G | ≤ 0.5
C5U A20G | 0.904
C5U A20G A21G C31U | ≤ 0.5
C5U A20G A37G | 0.524
C5U A20G A37G G67A | ≤ 0.5
C5U A20G A43G A65U | ≤ 0.5
C5U A20G C24G U26G A37C A57G C66A | ≤ 0.5
C5U A20G C31G U47C G48C | ≤ 0.5
C5U A20G C46G C49G | ≤ 0.5

Variant | yeast fitness
C5U A20G C49G G52A A57C | ≤ 0.5
C5U A20G C61U | 0.711
C5U A20G G44C | 0.764
C5U A20G U32G C33G C55U | ≤ 0.5
C5U A20G U47C | ≤ 0.5
C5U A20U A36G A65U | ≤ 0.5
C5U A20U A36U | ≤ 0.5
C5U A20U A40C | ≤ 0.5
C5U A20U A45U | 0.582
C5U A20U A70U | 0.842
C5U A20U C24U C27U A45G | ≤ 0.5
C5U A20U C30U C46U U47G | ≤ 0.5
C5U A20U C49A | ≤ 0.5
C5U A20U C55G G68A | ≤ 0.5
C5U A20U C60A | ≤ 0.5
C5U A20U C62A G67A A70G | 0.747
C5U A20U G23C C31U U54C | ≤ 0.5
C5U A20U G67A | 0.882
C5U A20U G67A A70G | 0.933
C5U A20U U26A A65C G67C | ≤ 0.5
C5U A20U U26A C34U C49A A57C C62U | ≤ 0.5
C5U A20U U26A G52A | ≤ 0.5
C5U A21C A42G C61G | ≤ 0.5
C5U A21C G23A C49A G52A G56C A57C | 0.508

Variant | yeast fitness
C5U A21C U54C A65U | 0.643
C5U A21G | 0.981
C5U A21G A37G G39C G44C C46A U54C A65C | ≤ 0.5
C5U A21G A42U G50C | ≤ 0.5
C5U A21G A45G | 0.638
C5U A21G C22G A43U | 0.533
C5U A21G C24A A42C | ≤ 0.5
C5U A21G C24A A42C G63A | ≤ 0.5
C5U A21G C24G U28G | ≤ 0.5
C5U A21G C27U A69U | ≤ 0.5
C5U A21G C33G G38A C60A | ≤ 0.5
C5U A21G G25A A42U G58A | 0.744
C5U A21G G67A | 0.629
C5U A21G U26A | 0.738
C5U A21G U28C A36G A69G | 0.599
C5U A21U A57U A65U | ≤ 0.5
C5U A21U A57U C60A G68C | 0.566
C5U A21U C29G G58C | ≤ 0.5
C5U A21U C30G | 0.632
C5U A21U C30G A42G U59C C66G G68A | ≤ 0.5
C5U A21U C30G A70U | 0.651
C5U A21U C30G C33U C66A | ≤ 0.5
C5U A21U C30G C60G A70C | ≤ 0.5
C5U A21U C30G C62U | 0.57

Variant | yeast fitness
C5U A21U C30G C66U | ≤ 0.5
C5U A21U C33U C62U A70C | ≤ 0.5
C5U A21U C33U G50A U59C | ≤ 0.5
C5U A21U U32A A40U C60G | 0.694
C5U A21U U64A | ≤ 0.5
C5U A36C | 0.69
C5U A36C A43G U54A C55G A69U | ≤ 0.5
C5U A36C U54A | ≤ 0.5
C5U A36G | 1
C5U A36G A45U | 1.01
C5U A36G A65G A70C | ≤ 0.5
C5U A36G C49U A69C | ≤ 0.5
C5U A36G G51C | ≤ 0.5
C5U A36G G52C | ≤ 0.5
C5U A36U | 0.632
C5U A36U A45U | ≤ 0.5
C5U A36U A65U | 0.712
C5U A36U G67A | ≤ 0.5
C5U A37C | 0.764
C5U A37C A40C G51A C55A G58A | 0.529
C5U A37C A70C | 0.631
C5U A37C C46G C60U | ≤ 0.5
C5U A37C C46U U53C A69C | ≤ 0.5
C5U A37C G39C | ≤ 0.5

Variant | yeast fitness
C5U A37C U47C C61U | ≤ 0.5
C5U A37C U54A | ≤ 0.5
C5U A37G A43C C46U C62U | ≤ 0.5
C5U A37G A43C C62U | 0.541
C5U A37G A43C U59C C62U | ≤ 0.5
C5U A37G A45C C61G A70U | ≤ 0.5
C5U A37G U47G A69G | ≤ 0.5
C5U A37U | 0.732
C5U A37U A42U U59A | 0.537
C5U A37U A57U A69C | ≤ 0.5
C5U A37U A65G | 0.57
C5U A37U A69U | 0.634
C5U A37U C49A G56C | ≤ 0.5
C5U A37U G56C | 0.686
C5U A40C A42G G68A | ≤ 0.5
C5U A40C C46A | 0.794
C5U A40C C46A U54A | 0.55
C5U A40C G48A | 0.592
C5U A40C U47C A65U | ≤ 0.5
C5U A40G | 1.01
C5U A40G A43G C55U | ≤ 0.5
C5U A40G G50C A57C G58C | ≤ 0.5
C5U A40U | 0.833
C5U A40U A42G | ≤ 0.5

Variant | yeast fitness
C5U A40U A45G C46U | 0.986
C5U A40U A57U | ≤ 0.5
C5U A40U G44A C61A | ≤ 0.5
C5U A40U G56A G67C | ≤ 0.5
C5U A42C | 1.01
C5U A42C C66U | 0.793
C5U A42G | 0.728
C5U A42G A45G C55G | ≤ 0.5
C5U A42G C49U A65C | ≤ 0.5
C5U A42G G51C | 0.549
C5U A42G U47A | 0.619
C5U A42U A43G | 0.63
C5U A42U A69U | 0.728
C5U A43C A69C | 0.802
C5U A43G | 0.966
C5U A43G A45G | 0.669
C5U A43G C62A | 0.588
C5U A43U | 0.918
C5U A43U C49U C61A C66U | ≤ 0.5
C5U A43U C49U C61G | 0.532
C5U A43U C49U C61U | ≤ 0.5
C5U A43U C49U C66U | ≤ 0.5
C5U A43U G48A C61G A70C | ≤ 0.5

Reference: the RNAGym collection of RNA variant scans (doi:10.1126/science.aae0568)
